# Laboratory results: PubChem BioAssay
# Activity calls are given as the source filed them.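 The calls were made as follows, unless noted: active = Her2 level under about 52% in both replicate screens, with viability over 70% of control (limit read from the data); inconclusive = Her2 under the limit in one screen only, or viability under 70%; inactive = Her2 level above the set limit.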
# Tests used:
# [1] = reducers of endogenous Her2 protein level, primary screen, SKBR3 breast tumor cells, AlphaScreen, ATP viability (AID 461); conditions: 18-24 h, measured here: SKBR3 viability, ATP luminescence, at 10 µM;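 as to Her2 level: lower value means less Her2 protein in the cells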;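 as to viability: percent of carrier control wells set as 100% viability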
# [2] = target: Receptor tyrosine-protein kinase erbB-2 (Homo sapiens) (UniProt P04626); experiment: as above; conditions: 18-24 h, at 10 µM, stronger effect = lower value
# Chain of Receptor tyrosine-protein kinase erbB-2 (Homo sapiens) (P04626 whole entry, looked up): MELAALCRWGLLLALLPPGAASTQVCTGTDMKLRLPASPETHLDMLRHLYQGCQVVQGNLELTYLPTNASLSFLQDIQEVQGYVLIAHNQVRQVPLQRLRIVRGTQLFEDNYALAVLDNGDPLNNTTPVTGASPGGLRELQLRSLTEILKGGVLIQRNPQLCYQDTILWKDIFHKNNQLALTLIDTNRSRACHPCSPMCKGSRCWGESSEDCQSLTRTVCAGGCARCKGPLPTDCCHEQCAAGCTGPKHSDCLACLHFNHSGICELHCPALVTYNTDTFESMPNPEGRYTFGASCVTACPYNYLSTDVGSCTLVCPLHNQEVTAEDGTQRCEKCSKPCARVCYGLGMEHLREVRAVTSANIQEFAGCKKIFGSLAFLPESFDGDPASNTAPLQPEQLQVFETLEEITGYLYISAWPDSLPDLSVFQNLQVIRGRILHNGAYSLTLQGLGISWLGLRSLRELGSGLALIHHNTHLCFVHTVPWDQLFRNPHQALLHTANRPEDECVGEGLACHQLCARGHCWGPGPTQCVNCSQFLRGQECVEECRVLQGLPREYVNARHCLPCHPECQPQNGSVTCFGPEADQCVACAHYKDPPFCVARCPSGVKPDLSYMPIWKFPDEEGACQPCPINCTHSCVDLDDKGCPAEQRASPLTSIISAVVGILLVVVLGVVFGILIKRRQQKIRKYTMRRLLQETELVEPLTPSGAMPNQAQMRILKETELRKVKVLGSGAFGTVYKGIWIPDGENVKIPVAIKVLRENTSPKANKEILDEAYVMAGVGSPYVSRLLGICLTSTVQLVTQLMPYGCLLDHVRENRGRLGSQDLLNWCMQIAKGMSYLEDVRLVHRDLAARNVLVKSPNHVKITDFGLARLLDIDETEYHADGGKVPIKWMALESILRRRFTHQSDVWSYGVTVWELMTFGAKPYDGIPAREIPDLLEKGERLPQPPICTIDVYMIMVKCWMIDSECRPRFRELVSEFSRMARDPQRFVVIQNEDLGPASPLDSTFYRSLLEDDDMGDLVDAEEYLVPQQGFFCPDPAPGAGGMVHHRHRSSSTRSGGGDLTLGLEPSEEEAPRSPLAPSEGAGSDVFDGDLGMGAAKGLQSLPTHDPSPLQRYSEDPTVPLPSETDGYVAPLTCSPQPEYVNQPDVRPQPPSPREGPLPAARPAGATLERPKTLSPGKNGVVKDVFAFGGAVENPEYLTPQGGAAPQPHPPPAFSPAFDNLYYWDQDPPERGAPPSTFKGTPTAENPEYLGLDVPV
# [3] = SK-BR-3 cell growth inhibitors, pilot screen, 24 h, human (AID 572;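 active = viability at or below 10% of carrier control in both of two separate runs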;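 also: compound exposure lasted between 18 and 24 h rather than exactly 24 h; 100% = carrier-treated control wells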); conditions: SK-BR-3 viability, CellTiter-Glo luminescence, at 10 µM, stronger effect = lower value
# [4] = HUVEC growth inhibition – cell-based, human, primary screen (AID 575;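 active = viability at or below 30% in both replicate assays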;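 also: 100% = median of untreated cell wells with 0.1% DMSO on each plate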); conditions: HUVEC proliferation, CellTiter-Glo luminescence, 72 h; at 10 µM; stronger effect = lower value
# Method in brief: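 Assay system: primary human umbilical vein endothelial cells / Buffer or medium: endothelial basal medium with 2% FBS plus growth supplements / Compound dosing: one dose, 10 µM final, 0.1% DMSO / Timing: 72 h treatment at 37 °C / Signal: CTG luminescence / Benchmarks: 32 DMSO-only cell-control wells (high), 32 MePR drug-control wells (low) per plate / Plate: collagen-coated 384-well format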
# [5] = growth inhibitors of H69AR lung tumor, primary screen, human, duplicate replicates (AID 580;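 active = viability at or under a set limit in both replicates, limit being median viability minus 3 SD, cut at about 48% in these data, passing the limit was not always enough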;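 also: 100% = mean luminescence of untreated wells and 0% = no signal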); conditions: H69AR lung tumor cells viability, ATP luminescence, 72 h; at 10 µM; stronger effect = lower value
# [6] = reversal of MRP1-mediated doxorubicin resistance, pilot screen, H69AR cells, doxorubicin co-treatment (AID 601;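 active = viability loss from added drug above about 55%, and viability with drug at most 40%, in both replicates, limit read from the data, passing the limit was not always enough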); conditions: CellTiter-Glo, 72 h, at 10 µM; for differential viability (reversal): stronger effect = higher value
# [7] = 384-well plate pilot, post-Golgi transport modulator project, inhibition of yeast transport mutant growth (AID 636; in the data active = inhibition above about 31%); conditions: absorbance 615 nm, about 18 h, stronger effect = higher value
# [8] = growth suppression of yeast trafficking mutant, preliminary HTS, modulators of trafficking downstream of Golgi apparatus project, 1536-format plate, OD 615 nm (AID 637; in the data active = inhibition above about 30%); conditions: yeast transport mutant growth, absorbance 615 nm, 18 h; stronger effect = higher value
# [9] = H69AR cells + 2 uM doxorubicin, measured here: viability with 2 uM doxorubicin, stronger effect = lower value
# [10] = H69AR cells, compound alone cytotoxicity
Compound,viability [1],Her2 level [2],viability [3],viability [4],viability [5],differential viability (reversal) ([6]; H69AR cells + 2 uM doxorubicin),"viability [6, 9]","viability [6, 10]",inhibition [7],inhibition [8]
Cc1nn(-c2ccccc2)c(Cl)c1C(=O)NCC(=O)O,100%,96% (inactive),100% (inactive),105% (inactive),113% (inactive),1.59% (inactive),111%,113%,-6.45% (inactive),0.17% (inactive)
Cc1ccccc1N(C)S(=O)(=O)c1ccc2[nH]cc(C(=O)NCC3CCCO3)c(=O)c2c1 (stereo not given),83%,71% (inactive),83% (inactive),90.1% (inactive),91.7% (inactive),4.24% (inactive),87.5%,91.7%,-4.61% (inactive),0.17% (inactive)
NS(=O)(=O)c1ccc(NCc2c(F)cccc2Cl)cc1,100%,95.5% (inactive),100% (inactive),102% (inactive),82.9% (inactive),6.38% (inactive),76.5%,82.9%,-3.82% (inactive),7.54% (inactive)
Fc1ccc(NCc2nnc(SCc3nnc(-c4ccccc4)o3)n2CC2CCCO2)cc1 (stereo not given),96.5%,109% (inactive),96.5% (inactive),97.8% (inactive),78.9% (inactive),-18.4% (inactive),97.3%,78.9%,-0.54% (inactive),15.4% (inactive)
COc1ccc(OC)c(C2C(C#N)=C(N)Oc3cc(C)[nH]c(=O)c32)c1 (stereo not given),92%,84.5% (inactive),92% (inactive),83.8% (inactive),99.5% (inactive),0.505% (inactive),99%,99.5%,-3.87% (inactive),0.49% (inactive)
CCc1nc(SCC(=O)Nc2nccs2)c2oc3ccccc3c2n1,91%,87.5% (inactive),91% (inactive),109% (inactive),37.4% (active),-5.17% (inactive),42.6%,37.4%,-7.43% (inactive),-7% (inactive)
Cc1ccc(-c2noc(-c3ccccc3C(=O)NCC3CCCO3)n2)cc1 (stereo not given),91%,107% (inactive),91% (inactive),100% (inactive),100% (inactive),5.99% (inactive),94.4%,100%,-0.13% (inactive),-3.97% (inactive)
COc1ccccc1-c1cn[nH]c(=S)n1,101%,108% (inactive),101% (inactive),100% (inactive),96.1% (inactive),3.25% (inactive),92.9%,96.1%,1.07% (inactive),-8.06% (inactive)
O=C(NCC(F)(F)F)N1CCOCC1,96%,85.5% (inactive),96% (inactive),89.5% (inactive),100% (inactive),8.42% (inactive),91.8%,100%,-6.71% (inactive),-6.19% (inactive)
CCOc1cc(-c2nc(-c3ccccc3OC)no2)cc(OCC)c1OCC,90%,96.5% (inactive),90% (inactive),97.4% (inactive),92.5% (inactive),-2.62% (inactive),95.1%,92.5%,-2.13% (inactive),22% (inactive)
COc1cccc(C(=O)Nc2ncc3c(n2)CC(C)CC3=O)c1 (stereo not given),97.5%,88.5% (inactive),97.5% (inactive),107% (inactive),109% (inactive),9.34% (inactive),100%,109%,-2.16% (inactive),2.22% (inactive)
Cc1ccc(Cn2nnc3c(=O)n(CC(=O)NCC4CCCO4)cnc32)cc1 (stereo not given),97%,88.5% (inactive),97% (inactive),105% (inactive),104% (inactive),13.4% (inactive),90.4%,104%,-6.05% (inactive),-0.79% (inactive)
Cc1nnc(NC(=O)c2ccccc2F)s1,100%,101% (inactive),100% (inactive),107% (inactive),104% (inactive),13.8% (inactive),90.2%,104%,-3.24% (inactive),4.76% (inactive)
CCOC(=O)Cn1c2c(c(=N)c3ccccc31)CCC2,122%,98% (inactive),122% (inactive),89.4% (inactive),92.6% (inactive),2.31% (inactive),90.3%,92.6%,-6.27% (inactive),-1.15% (inactive)
CC1(C)CNC(=O)CC(C)(C)N1O,90%,129% (inactive),90% (inactive),101% (inactive),95.6% (inactive),3.01% (inactive),92.6%,95.6%,-1.43% (inactive),0% (inactive)
CC(=O)N1CCC(N(C(=O)Nc2ccc(C)c(C)c2)C2CCCC2)CC1,92%,102% (inactive),92% (inactive),90.4% (inactive),85.6% (inactive),-3.42% (inactive),89.1%,85.6%,-1.54% (inactive),-5.33% (inactive)
